According to PubChem BioAssay:
Active and inactive are the calls of the source.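 The calls were made as follows, unless noted: active = GFP response above 150% of the DMSO level; inconclusive = fewer than 70 events counted for a yeast strain; inactive = the rest.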

Columns and labels:
[1] = RPL19A-GFP modulators, yeast TOR pathway, confirmation, cell-based, S. cerevisiae, flow cytometry, cherry picks, mother/daughter gates (AID 2270;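 active = GFP response below 50% of the DMSO control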); conditions: S. cerevisiae RPL19A-GFP strain, 3 h, at 10 µM, stronger effect = lower value, 100 = same GFP as DMSO wells
[2] = LAP4-GFP expression modulators in yeast, confirmation, cell-based, cherry picks, flow cytometry, mother/daughter gates (AID 2271;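 active = GFP response above 150% of the DMSO control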;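 also: ratio of sample to DMSO plate mean so 100% equals DMSO level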); conditions: S. cerevisiae LAP4-GFP strain, 3 h, at 10 µM, stronger effect = higher value, 100 means same as DMSO control
In short: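 System: GFP-fusion yeast strain | Input: Yeast cells seeded at OD600 of 0.2 | Technique: HT flow cytometry, GFP fluorescence channel | Read-out: % GFP response vs DMSO | Dosing: Single test-compound dose, 10 µM final | Controls: Positive rapamycin (400 ng/mL), negative DMSO | Times: 3 h treatment at 30 °C with rotation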

[3] = modulators of MEP2-GFP levels in yeast, confirmation, S. cerevisiae, flow cytometry GFP, cherry picks (AID 2272;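 active = GFP response above 150% of the DMSO control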;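 also: ratio of well signal to plate DMSO mean so 100% equals DMSO level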); conditions: S. cerevisiae MEP2-GFP strain, 3 h, at 10 µM, stronger effect = higher value
[4] = AGP1-GFP expression modulators, hit retest, confirmation, cell-based, flow cytometry, S. cerevisiae, cherry picks (AID 2273);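 also: median GFP channel fluorescence over the whole cell population gate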; conditions: S. cerevisiae AGP1-GFP strain, 3 h, at 10 µM
[5] = modulators of CIT2-GFP expression in yeast, confirmation, S. cerevisiae, GFP fusion, cherry picks, mother/daughter gates (AID 2274); conditions: S. cerevisiae CIT2-GFP strain, flow cytometry, 3 h, at 10 µM, stronger effect = higher value
[6] = measured here: daughter cell gate
[7] = measured here: mother cell gate
[8] = measured here: daughter cell gate response
[9] = measured here: mother cell gate response

SMILES	GFP response vs DMSO [1]	GFP response vs DMSO [1, 6] [%]	GFP response vs DMSO [1, 7] [%]	GFP response relative to DMSO [2]	GFP response relative to DMSO [2, 8] [%]	GFP response relative to DMSO [2, 9] [%]	GFP response vs DMSO [3]	GFP response, % of DMSO [4]	GFP response, % of DMSO [5]	GFP response, % of DMSO [5, 6] [%]	GFP response, % of DMSO [5, 7] [%]
O=C(/C(=C/c1ccccc1)n1cncn1)c1ccc(Cl)cc1Cl	96% (inactive)	92.7	93.5	149% (inactive)	125	162	98.8% (inactive)	106% (inactive)	86% (inactive)	85.7	79.8
Cc1ccc(NC(=S)NCC23C=CC(O2)C2C(=O)N(c4ccc(C)cc4)C(=O)C23)cc1 (stereo not drawn)	102% (inactive)	101	102	105% (inactive)	105	106	104% (inactive)	98.9% (inactive)	100% (inactive)	98.1	101
O=C(Nc1nccs1)C(c1ccccc1)N1CCCCC1 (stereo not drawn)	103% (inactive)	100	104	93.1% (inactive)	94.2	93.1	103% (inactive)	101% (inactive)	94.4% (inactive)	92	94.4
NC1=NC(=O)C(CC(=O)c2ccc(Cl)cc2)S1 (stereo not drawn)	99.9% (inactive)	100	99.8	106% (inactive)	99.3	107	102% (inactive)	96.7% (inactive)	96.4% (inactive)	96.4	94.5
COc1ccc(-c2cc3cc(C(=O)O)ccn3c2C(=O)c2ccccc2)cc1	97% (inactive)	95.6	98.4	107% (inactive)	106	108	105% (inactive)	98.3% (inactive)	98.3% (inactive)	99.1	99.7
O=C(CCS(=O)(=O)Cc1ccccc1F)NCCc1ccc(Cl)cc1	97.8% (inactive)	102	93.7	101% (inactive)	99	101	101% (inactive)	99.1% (inactive)	100% (inactive)	99.3	99.3
C=CCn1c(=O)c(C(=O)Nc2ccccc2O)c(O)c2ccccc21	99.8% (inactive)	98.9	101	108% (inactive)	106	106	105% (inactive)	98.7% (inactive)	104% (inactive)	105	102
O=C(/C=C/c1ccccn1)c1cc(Br)ccc1O	81.7% (inactive)	93.3	72.8	218% (active)	177	210	109% (inactive)	102% (inactive)	86.1% (inactive)	94.8	77.3
O=[N+]([O-])c1ccc(Sc2ccccc2Cl)nc1	103% (inactive)	104	103	91.9% (inactive)	93.6	89.7	112% (inactive)	106% (inactive)	105% (inactive)	106	103
Cc1cc(C)nc(S/C=C/C(=O)c2ccccc2F)n1	103% (inactive)	102	102	120% (inactive)	119	123	107% (inactive)	94.3% (inactive)	95.2% (inactive)	98.1	92.3
CC(=O)NC1(C(F)(F)F)C(=O)Nc2c1c(=O)[nH]c(=O)n2CCc1ccccc1 (stereo not drawn)	99.6% (inactive)	98.4	98.6	97% (inactive)	97.5	97.3	107% (inactive)	95.7% (inactive)	88.6% (inactive)	90.2	88.2
CC1CC2=C(CC1/C=N/NC(N)=S)C(C)(C)CCC2 (stereo not drawn)	96.4% (inactive)	92.7	95.3	110% (inactive)	106	113	107% (inactive)	97.5% (inactive)	91.5% (inactive)	88.4	90.7
c1ccc(CSc2ccc(-c3ccccn3)nn2)cc1	101% (inactive)	97.1	91.9	108% (inactive)	104	106	114% (inactive)	96.7% (inactive)	97.3% (inactive)	97.4	93.2
CCn1c(=O)c(C(C)=O)c(O)c2ccccc21	104% (inactive)	101	104	89.3% (inactive)	87.7	91	96.8% (inactive)	102% (inactive)	97.3% (inactive)	99.2	91.9
CCCc1nn(-c2ccccc2)c2c1C(c1cccs1)C(C#N)=C(N)O2 (stereo not drawn)	101% (inactive)	100	102	90.2% (inactive)	92.5	95.2	95.7% (inactive)	95.9% (inactive)	102% (inactive)	98.1	102
COc1cccc2cc(C(=O)N3CCN(C/C=C/c4ccccc4)CC3)c(=O)oc12	98.6% (inactive)	99.6	98	97% (inactive)	95.9	98.4	103% (inactive)	96.7% (inactive)	95.9% (inactive)	93.8	96.8
CS(=O)(=O)c1sc(C#N)c2c1C(=O)CC(c1ccccc1)C2 (stereo not drawn)	103% (inactive)	111	96.6	174% (active)	168	179	116% (inactive)	117% (inactive)	105% (inactive)	111	95.7

SMILES	GFP response vs DMSO [1]	GFP response vs DMSO [1, 6] [%]	GFP response vs DMSO [1, 7] [%]	GFP response relative to DMSO [2]	GFP response relative to DMSO [2, 8] [%]	GFP response relative to DMSO [2, 9] [%]	GFP response vs DMSO [3]	GFP response, % of DMSO [4]	GFP response, % of DMSO [5]	GFP response, % of DMSO [5, 6] [%]	GFP response, % of DMSO [5, 7] [%]
CCc1ccc2c(c1)/C(=C/C(=O)c1cccs1)C(=O)N2	94.9% (inactive)	94.7	87.7	178% (active)	156	171	100% (inactive)	104% (inactive)	91.3% (inactive)	91.5	84.8
COc1ccc(-c2nc3cc(C)ccn3c2NCC2CCCO2)cc1OC (stereo not drawn)	94.8% (inactive)	96.4	93.4	97% (inactive)	94.2	96.2	99% (inactive)	104% (inactive)	100% (inactive)	101	99.3
C[n+]1ccc(/C=C/c2c[nH]c3ccc(F)cc23)cc1	101% (inactive)	99.5	102	113% (inactive)	110	115	120% (inactive)	104% (inactive)	110% (inactive)	108	112
COc1cc(/C=N/Nc2nc(C)cc(=O)[nH]2)ccc1O	100% (inactive)	104	98.8	87.2% (inactive)	89.3	86.7	106% (inactive)	105% (inactive)	117% (inactive)	121	115
COC(=O)Cn1cc(/C=C/c2cc[n+](C)cc2)c2ccccc21	99.3% (inactive)	99.3	98.2	97.7% (inactive)	99	98.4	112% (inactive)	104% (inactive)	104% (inactive)	105	104
COc1ccc(OC)c(C(=O)/C=C/c2ccccc2C(F)(F)F)c1	97.6% (inactive)	95.8	98.7	102% (inactive)	103	103	105% (inactive)	98.9% (inactive)	94.7% (inactive)	96.8	94.7
O=C(O)CSc1nnc(-c2ccncc2)n1CCc1ccccc1	98.2% (inactive)	98.4	100	102% (inactive)	98.7	103	100% (inactive)	98.3% (inactive)	91.3% (inactive)	91.5	90.2
CCCn1nc(C(=O)OCC(=O)c2ccc3c(c2)NC(=O)CO3)c2ccccc2c1=O	97.2% (inactive)	96.6	96.5	98.2% (inactive)	97.5	98.4	105% (inactive)	96.3% (inactive)	100% (inactive)	97.4	101
Cc1ccccc1C(=O)Nc1ccccc1	96.4% (inactive)	94.9	97.4	96.7% (inactive)	97.6	97.2	96.2% (inactive)	100% (inactive)	101% (inactive)	103	102
COc1ccc(C2c3c(oc4ccccc4c3=O)C(=O)N2CCN2CCOCC2)cc1OC (stereo not drawn)	103% (inactive)	95.3	101	119% (inactive)	116	114	172% (inactive)	105% (inactive)	129% (inactive)	116	113
O=C(NCCN1CCOCC1)c1ccc(CS(=O)(=O)Cc2ccccc2F)o1	99.6% (inactive)	100	99.7	98.6% (inactive)	99.7	98.2	103% (inactive)	104% (inactive)	110% (inactive)	108	110
Oc1ccc(N=Nc2ccccc2)o1	111% (inactive)	113	106	180% (active)	153	173	124% (inactive)	111% (inactive)	118% (inactive)	119	110
COc1ccc(OC)c(NC(=O)c2cccc3c2C(=O)N(C2CCCCC2)C3)c1	97.8% (inactive)	98.4	98.4	92.8% (inactive)	92.8	90.8	98.3% (inactive)	97.8% (inactive)	101% (inactive)	103	98.5
COc1ccc(C2CC(c3ccccc3)=NN2S(=O)(=O)c2ccccc2)c(OC)c1 (stereo not drawn)	99.2% (inactive)	99.8	99.1	99.5% (inactive)	102	99.4	99% (inactive)	103% (inactive)	106% (inactive)	108	104
N/C(Cc1ccc(Cl)cc1)=N\OC(=O)c1cccc2ccccc12	96.2% (inactive)	82.1	82.6	199% (active)	127	188	126% (inactive)	88.1% (inactive)	139% (inactive)	97.4	127
COc1cccc(C(=O)C(C#N)=C(SC)SC)c1	108% (inactive)	102	106	123% (inactive)	108	126	97.8% (inactive)	95.7% (inactive)	80.8% (inactive)	80.1	79.4
